What was measured:
Escherichia coli = assay: Cytotoxicity on Escherichia coli polA strain mutant expressed as dose required to inhibit 37% of cell growth; type: functional
Mus musculus = species on record: Mus musculus; assay: Treated mean survival time per control mean survival time.; type: functional
L1210 [1] = assay: Maximal tolerated dose for anti-tumor activity in vivo on L1210-infected mice; type: functional, Mus musculus
L1210 [2] = assay: Dose that inhibits 50% of the L1210 cell growth after 24 hr exposure to the compound.; type: functional; conditions: Mus musculus, L1210, 24 h; read-out: ED50 (the source's name)
L1210 [3] = assay: Optimal dose for anti-tumor activity in vivo on L1210-infected mice; type: functional, Mus musculus
L1210 [4] = assay: Dose required to inhibit the cloning efficiency to a factor of 37%,measured in vitro on L1210 cells after 24-h exposure
Nucleic Acid = assay: Binding affinity for DNA; type: nucleic-acid assay
Summary of the method: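 Fluorometric competition with ethidium dimer (6.4 × 10^-7 M) pre-equilibrated 24 h with calf thymus DNA (1.6 × 10^-6 M base pairs). Drug was added at varying concentrations. Fluorescence was excited at 540 nm and read at 610 nm. Bound ethidium dimer per base pair was derived, and computed displacement curves were fitted to the experimental ones to give apparent affinity constants (M^-1).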

| Compound | EC37 (Escherichia coli) [µM] | T/C (Mus musculus) [%] | MTD (L1210 [1]) [mg/kg] | EC50 (L1210 [2]) [µM] | OD (L1210 [3]) [mg/kg] | EC37 (L1210 [4]) [µM] | K app x10e-7 (Nucleic Acid) [M⁻¹] |
| --- | --- | --- | --- | --- | --- | --- | --- |
| COc1ccc2[nH]c3ccc4cc[n+](CCCN5CCC(C6CCN(CC[n+]7ccc8ccc9[nH]c%10ccc(OC)cc%10c9c8c7)CC6)CC5)cc4c3c2c1.CS(=O)(=O)[O-].CS(=O)(=O)[O-] | 0.016 | 137 | 20 | 0.72 | 10 | 0.09 | 5 |
| COc1ccc2c(c1)c1c3c[n+](CCN4CCC(CCCC5CCN(CC[n+]6ccc7ccc8c(c7c6)c6cc(OC)ccc6n8C)CC5)CC4)ccc3ccc1n2C.CS(=O)(=O)[O-].CS(=O)(=O)[O-] | 0.009 |  | 10 | 0.26 | 10 | 0.15 | 20 |
| COc1ccc2[nH]c3ccc4cc[n+](CCN5CCC(CCCC6CCN(CC[n+]7ccc8ccc9[nH]c%10ccc(OC)cc%10c9c8c7)CC6)CC5)cc4c3c2c1.CS(=O)(=O)[O-].CS(=O)(=O)[O-] | 0.087 |  | 10 | 0.34 | 5 | 0.14 | 5 |
| COc1ccc2c(c1)c1c3c[n+](CCN4CCC(CCC5CCN(CC[n+]6ccc7ccc8c(c7c6)c6cc(OC)ccc6n8C)CC5)CC4)ccc3ccc1n2C.CS(=O)(=O)[O-].CS(=O)(=O)[O-] | 0.225 | 170 | 10 | 0.9 | 5 | 0.77 | 3 |
| COc1ccc2[nH]c3ccc4cc[n+](CCN5CCC(C6CCN(CC[n+]7ccc8ccc9[nH]c%10ccc(OC)cc%10c9c8c7)CC6)CC5)cc4c3c2c1.CS(=O)(=O)[O-].CS(=O)(=O)[O-] | 0.013 | 182 | 10 | 0.19 | 10 | 0.024 | 1 |
| COc1ccc2c(c1)c1c3c[n+](CCN4CCC(C5CCN(CC[n+]6ccc7ccc8c(c7c6)c6cc(OC)ccc6n8C)CC5)CC4)ccc3ccc1n2C.CS(=O)(=O)[O-].CS(=O)(=O)[O-] | 0.013 | 178 | 10 | 0.36 | 2.5 | 0.006 | 2 |
| COc1ccc2[nH]c3ccc4cc[n+](CCN5CCC(CCC6CCN(CC[n+]7ccc8ccc9[nH]c%10ccc(OC)cc%10c9c8c7)CC6)CC5)cc4c3c2c1.CS(=O)(=O)[O-].CS(=O)(=O)[O-] | 0.015 | 143 | 20 | 1.34 | 5 | 0.22 | 7 |
| COc1ccc2c(c1)c1c3c[n+](CCCN4CCC(C5CCN(CC[n+]6ccc7ccc8c(c7c6)c6cc(OC)ccc6n8C)CC5)CC4)ccc3ccc1n2C.CS(=O)(=O)[O-].CS(=O)(=O)[O-] | 0.025 | 128 | 10 | > 0.9 | 10 | 0.112 | 1 |
| COc1ccc2nc3cc(Cl)ccc3c(NCCN3CCC(C4CCN(CC[n+]5ccc6ccc7[nH]c8ccc(OC)cc8c7c6c5)CC4)CC3)c2c1.[Cl-] | 0.057 |  | 15 | 2.7 | 15 | 17 | 5 |
| COc1ccc2nc3cc(Cl)ccc3c(NCCN3CCC(C4CCN(CC[n+]5ccc6ccc7c(c6c5)c5cc(OC)ccc5n7C)CC4)CC3)c2c1.CS(=O)(=O)[O-] | 0.029 |  | 15 | 0.24 | 15 | >0.9 | 10 |
| COc1ccc2c(c1)c1c3c[n+](CCN4CCC(CC5CCN(CC[n+]6ccc7ccc8c(c7c6)c6cc(OC)ccc6n8C)CC5)CC4)ccc3ccc1n2C.CS(=O)(=O)[O-].CS(=O)(=O)[O-] | 0.014 | 190 | 10 | 0.7 | 3 | 0.013 | 20 |
| COc1ccc2[nH]c3ccc4cc[n+](CCN5CCC(CC6CCN(CC[n+]7ccc8ccc9[nH]c%10ccc(OC)cc%10c9c8c7)CC6)CC5)cc4c3c2c1.CS(=O)(=O)[O-].CS(=O)(=O)[O-] | 0.021 | 175 | 30 | 1.08 | 7 | 0.063 | 10 |

Source: ChEMBL document CHEMBL1124101, “Asymmetrical bisintercalators as potential antitumor agents” (1988)
